# Source: ChEMBL document CHEMBL1955865, “Synthesis of novel spirooxindole derivatives by one pot multicomponent reaction and their antimicrobial activity” (2012)
# Experiments:
# [1] = Antifungal activity against Malassezia pachydermatis at 1000 ug/disc after 48 hrs by disc diffusion assay; type: functional
# Summary of the method: (§1)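 Fungal disc diffusion with inoculum from SDA spores (filamentous) or SDB culture (yeast). Test cultures were swabbed on agar, and discs at 1000 µg/disc were left 30 min at room temperature, with a solvent negative control. Plates were incubated 48 h at 27 °C. Zone of inhibition was measured in mm, and the experiment was repeated twice.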
# Salmonella typhimurium [2] = assay: Antibacterial activity against Salmonella Typhimurium MTCC 1251 after 24 hrs by two-fold serial dilution method; type: functional, Salmonella enterica subsp. enterica serovar Typhimurium; details: Salmonella enterica, MTCC 1251, 24 h
# Summary of the method: (§2)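 Bacteria grown in Mueller Hinton broth for 24 h at 37 °C and diluted to about 10^4 CFU/ml. Compound in 2% DMSO was serially diluted two-fold (1000 to 15.62 µg/ml) in medium in 96-well plates and inoculated. Plates were incubated 24 h at 37 °C. 5 µl of broth was spotted onto MHA, and MIC was taken as the lowest concentration with no visible growth on agar.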
# Micrococcus luteus [3] = assay: Antibacterial activity against Micrococcus luteus after 24 hrs by twofold serial dilution method; type: functional; summary of the method: as §2
# Staphylococcus aureus [4] = assay: Antibacterial activity against Staphylococcus aureus MTCC 96 after 24 hrs by twofold serial dilution method; type: functional; details: MTCC 96, 24 h; summary of the method: as §2
# Staphylococcus aureus [5] = assay: Antibacterial activity against methicillin-resistant Staphylococcus aureus at 1000 ug/disc after 24 hrs by disc diffusion assay; type: functional; details: read-out: IZ
# Summary of the method: (§3)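 Disc diffusion on Mueller Hinton agar. Bacteria were grown 24 h at 37 °C in MHB and diluted to about 10^4 CFU/ml, swabbed onto plates and dried 10 min. Discs were loaded at 1000 μg/disc and held 30 min at room temperature for diffusion. Solvent served as negative control. After 24 h at 37 °C, inhibition zones were read in mm; run twice.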
# Proteus vulgaris [6] = assay: Antibacterial activity against Proteus vulgaris MTCC 1771 after 24 hrs by twofold serial dilution method; type: functional; details: MTCC 1771, 24 h; summary of the method: as §2
# Staphylococcus aureus [7] = assay: Antibacterial activity against methicillin-resistant Staphylococcus aureus after 24 hrs by twofold serial dilution method; type: functional
# Summary of the method: (§4)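 Broth microdilution in MHB following the standard bacterial reference method. Compound was dissolved in DMSO (2%) and serially diluted two-fold from 1000 to 15.62 µg/ml in 96-well plates, with an inoculum of about 10^4 CFU/ml. Streptomycin and ciprofloxacin were positive controls. After 24 h at 37 °C, 5 µl of broth was subcultured on MHA. MIC was the lowest concentration without visible growth on agar.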
# Salmonella typhimurium [8] = assay: Antibacterial activity against Salmonella Typhimurium MTCC 1251 at 1000 ug/disc after 24 hrs by disc diffusion assay; type: functional, Salmonella enterica subsp. enterica serovar Typhimurium; details: Salmonella enterica, MTCC 1251, 24 h; read-out: IZ
# Summary of the method: (§5)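 Disc diffusion on Mueller Hinton agar. Cultures (about 10^4 CFU/ml) were swabbed on and dried 10 min. Discs loaded at 1000 µg/disc were left 30 min at room temperature for diffusion, with a solvent negative control. Plates were incubated 24 h at 37 °C. Inhibition zones were measured in mm, and the experiment was done twice.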
# Candida albicans [9] = assay: Antifungal activity against Candida albicans MTCC 227 after 48 to 72 hrs by twofold serial dilution method; type: functional
# Summary of the method: (§6)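 Broth two-fold serial dilution, 1000 to 15.62 µg/ml, with compound dissolved in 2% DMSO, in 96-well plates. Filamentous fungal spores came from 10-day SDA slants at 28 °C, and yeast from SDB grown 48 h at 28 °C. Incubation was 48-72 h at 28 °C. MIC was the lowest concentration with no visible fungal growth.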
# [10] = test system: Salmonella enterica subsp. enterica serovar Paratyphi B; assay: Antibacterial activity against Salmonella paratyphi B after 24 hrs by twofold serial dilution method; type: functional; summary of the method: as §4
# Botrytis cinerea [11] = assay: Antifungal activity against Botrytis cinerea after 48 to 72 hrs by twofold serial dilution method; type: functional; summary of the method: as §6
# Klebsiella pneumoniae [12] = assay: Antibacterial activity against Klebsiella pneumoniae MTCC 109 after 24 hrs by twofold serial dilution method; type: functional; details: MTCC 109, 24 h; summary of the method: as §2
# Candida albicans [13] = assay: Antifungal activity against Candida albicans MTCC 227 at 1000 ug/disc after 48 hrs by disc diffusion assay; type: functional; details: MTCC 227, 48 h, read-out: IZ; summary of the method: as §1
# Proteus vulgaris [14] = assay: Antibacterial activity against Proteus vulgaris MTCC 1771 at 1000 ug/disc after 24 hrs by disc diffusion assay; type: functional; details: MTCC 1771, 24 h, read-out: IZ; summary of the method: as §5
# Klebsiella aerogenes [15] = assay: Antibacterial activity against Enterobacter aerogenes MTCC 111 at 1000 ug/disc after 24 hrs by disc diffusion assay; type: functional; details: MTCC 111, 24 h, read-out: IZ; summary of the method: as §5
# [16] = Antifungal activity against Malassezia pachydermatis after 48 to 72 hrs by twofold serial dilution method; type: functional; summary of the method: as §6
# Botrytis cinerea [17] = assay: Antifungal activity against Botrytis cinerea at 1000 ug/disc after 48 hrs by disc diffusion assay; type: functional; details: read-out: IZ; summary of the method: as §1
# Micrococcus luteus [18] = assay: Antibacterial activity against Micrococcus luteus at 1000 ug/disc after 24 hrs by disc diffusion assay; type: functional; details: read-out: IZ; summary of the method: as §5
# Klebsiella pneumoniae [19] = assay: Antibacterial activity against Klebsiella pneumoniae MTCC 109 at 1000 ug/disc after 24 hrs by disc diffusion assay; type: functional; details: MTCC 109, 24 h, read-out: IZ; summary of the method: as §5
# Klebsiella aerogenes [20] = assay: Antibacterial activity against Enterobacter aerogenes MTCC 111 after 24 hrs by twofold serial dilution method; type: functional; details: MTCC 111, 24 h; summary of the method: as §2
# Staphylococcus aureus [21] = assay: Antibacterial activity against Staphylococcus aureus MTCC 96 at 1000 ug/disc after 24 hrs by disc diffusion assay; type: functional; details: MTCC 96, 24 h, read-out: IZ; summary of the method: as §5
# [22] = test system: Salmonella enterica subsp. enterica serovar Paratyphi B; assay: Antibacterial activity against Salmonella paratyphi B at 1000 ug/disc after 24 hrs by disc diffusion assay; type: functional; details: read-out: IZ; summary of the method: as §3
SMILES,inhibition zone (IZ) [1],MIC (Salmonella typhimurium [2]),MIC (Micrococcus luteus [3]),MIC (Staphylococcus aureus [4]),zone of inhibition at 1000 µg/disc (Staphylococcus aureus [5]),MIC (Proteus vulgaris [6]),MIC (Staphylococcus aureus [7]),zone of inhibition at 1000 µg/disc (Salmonella typhimurium [8]),MIC (Candida albicans [9]),MIC [10],MIC (Botrytis cinerea [11]),MIC (Klebsiella pneumoniae [12]),zone of inhibition at 1000 µg/disc (Candida albicans [13]),zone of inhibition at 1000 µg/disc (Proteus vulgaris [14]),zone of inhibition at 1000 µg/disc (Klebsiella aerogenes [15]),MIC [16],zone of inhibition at 1000 µg/disc (Botrytis cinerea [17]),zone of inhibition at 1000 µg/disc (Micrococcus luteus [18]),zone of inhibition at 1000 µg/disc (Klebsiella pneumoniae [19]),MIC (Klebsiella aerogenes [20]),further results
CN1CC2=C(C(=O)c3ccccc3C2=O)C12C(=O)Nc1ccccc12 (stereo not drawn),11 mm,125 µg/mL,125 µg/mL,62.5 µg/mL,10 mm,250 µg/mL,250 µg/mL,12 mm,125 µg/mL,250 µg/mL,125 µg/mL,125 µg/mL,10 mm,11 mm,10 mm,250 µg/mL,10 mm,13 mm,13 mm,250 µg/mL,zone of inhibition at 1000 µg/disc (Staphylococcus aureus [21]): 15 mm; zone of inhibition at 1000 µg/disc [22]: 10 mm
Cc1ccc2c(c1)C1(C(=O)N2)C2=C(CN1C)C(=O)c1ccccc1C2=O (stereo not drawn),12 mm,250 µg/mL,62.5 µg/mL,31.2 µg/mL,12 mm,250 µg/mL,125 µg/mL,12 mm,250 µg/mL,125 µg/mL,250 µg/mL,62.5 µg/mL,8 mm,9 mm,13 mm,125 µg/mL,9 mm,13 mm,13 mm,125 µg/mL,zone of inhibition at 1000 µg/disc (Staphylococcus aureus [21]): 15 mm; zone of inhibition at 1000 µg/disc [22]: 11 mm
C#CCN1C(=O)C2(C3=C(CN2C)C(=O)c2ccccc2C3=O)c2ccccc21 (stereo not drawn),10 mm,62.5 µg/mL,125 µg/mL,125 µg/mL,10 mm,500 µg/mL,125 µg/mL,15 mm,250 µg/mL,250 µg/mL,250 µg/mL,250 µg/mL,10 mm,9 mm,11 mm,250 µg/mL,10 mm,12 mm,11 mm,250 µg/mL,zone of inhibition at 1000 µg/disc (Staphylococcus aureus [21]): 13 mm; zone of inhibition at 1000 µg/disc [22]: 10 mm
CN1CC2=C(C(=O)c3ccccc3C2=O)C12C(=O)Nc1ccc(I)cc12 (stereo not drawn),14 mm,125 µg/mL,15.6 µg/mL,62.5 µg/mL,8 mm,500 µg/mL,500 µg/mL,14 mm,250 µg/mL,500 µg/mL,250 µg/mL,250 µg/mL,11 mm,10 mm,12 mm,125 µg/mL,12 mm,15 mm,11 mm,250 µg/mL,zone of inhibition at 1000 µg/disc (Staphylococcus aureus [21]): 16 mm; zone of inhibition at 1000 µg/disc [22]: 7 mm
CN1C(=O)C2(C3=C(CN2C)C(=O)c2ccccc2C3=O)c2ccccc21 (stereo not drawn),11 mm,125 µg/mL,125 µg/mL,62.5 µg/mL,10 mm,125 µg/mL,250 µg/mL,14 mm,250 µg/mL,250 µg/mL,250 µg/mL,31.2 µg/mL,9 mm,10 mm,10 mm,125 µg/mL,8 mm,12 mm,18 mm,125 µg/mL,zone of inhibition at 1000 µg/disc (Staphylococcus aureus [21]): 13 mm; zone of inhibition at 1000 µg/disc [22]: 11 mm
CCCCCCN1C(=O)C2(C3=C(CN2C)C(=O)c2ccccc2C3=O)c2ccccc21 (stereo not drawn),12 mm,62.5 µg/mL,250 µg/mL,250 µg/mL,10 mm,500 µg/mL,500 µg/mL,16 mm,125 µg/mL,500 µg/mL,500 µg/mL,500 µg/mL,14 mm,10 mm,13 mm,250 µg/mL,10 mm,10 mm,10 mm,250 µg/mL,zone of inhibition at 1000 µg/disc (Staphylococcus aureus [21]): 12 mm; zone of inhibition at 1000 µg/disc [22]: 8 mm
Cc1ccc2c(c1)C1(C(=O)N2C)C2=C(CN1C)C(=O)c1ccccc1C2=O (stereo not drawn),10 mm,15.6 µg/mL,125 µg/mL,15.6 µg/mL,14 mm,125 µg/mL,125 µg/mL,22 mm,250 µg/mL,500 µg/mL,250 µg/mL,250 µg/mL,12 mm,16 mm,17 mm,500 µg/mL,11 mm,15 mm,13 mm,62.5 µg/mL,zone of inhibition at 1000 µg/disc (Staphylococcus aureus [21]): 22 mm; zone of inhibition at 1000 µg/disc [22]: 8 mm
CN1CC2=C(C(=O)c3ccccc3C2=O)C12C(=O)Nc1ccc(Br)cc12 (stereo not drawn),10 mm,31.2 µg/mL,62.5 µg/mL,15.6 µg/mL,12 mm,125 µg/mL,250 µg/mL,19 mm,500 µg/mL,500 µg/mL,250 µg/mL,500 µg/mL,10 mm,12 mm,16 mm,500 µg/mL,11 mm,17 mm,10 mm,62.5 µg/mL,zone of inhibition at 1000 µg/disc (Staphylococcus aureus [21]): 20 mm; zone of inhibition at 1000 µg/disc [22]: 8 mm
CCCCN1C(=O)C2(C3=C(CN2C)C(=O)c2ccccc2C3=O)c2ccccc21 (stereo not drawn),11 mm,125 µg/mL,250 µg/mL,62.5 µg/mL,8 mm,500 µg/mL,500 µg/mL,15 mm,500 µg/mL,500 µg/mL,500 µg/mL,250 µg/mL,10 mm,10 mm,10 mm,250 µg/mL,9 mm,13 mm,13 mm,500 µg/mL,zone of inhibition at 1000 µg/disc (Staphylococcus aureus [21]): 17 mm; zone of inhibition at 1000 µg/disc [22]: 9 mm
